Laboratory results: ChEMBL document CHEMBL1148549, “A novel class of potent influenza virus inhibitors: polysubstituted acylthiourea and its fused heterocycle derivatives” (Bioorg Med Chem Lett, 2006)

Assays:
[1] = system: Influenza A virus; assay: Inhibitory activity against influenza A3/Beijing/30/95 ([…]) virus in MDCK cells; type: functional, organism-based
Method in brief: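 MDCK cells in 96-well plates were infected with influenza ([…]) virus at 50 PFU/well and treated with serially diluted compound. IC50 was calculated from the dilution series and reported in µM as the mean of at least three independent experiments run on different days.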

[2] = system: MDCK; assay: Cytotoxicity in MDCK cells using MTS assay; type: functional, cell-based; conditions: Canis lupus familiaris

Compound	IC50 [1] [nM]	Activity [2]
CC(C)(C)NC(=O)NC(=S)NC(=O)COc1ccc(Cl)cc1Cl	1670	Not toxic
CCOc1cc(C)nc2n/c(=N/C(=O)c3ccc(-c4ccccc4Cl)o3)sn12	350	Not toxic
CC(C)(C)NC(=O)NC(=S)NC(=O)c1ccc(-c2ccccc2Cl)o1	1420	Not toxic
CCOc1cc(OCC)nc(NC(=S)NC(=O)c2ccc(-c3ccc([N+](=O)[O-])cc3)o2)n1	> 20000	Not toxic
CCOc1cc(OCC)nc(NC(=S)NC(=O)c2cccnc2Cl)n1	> 20000	Not toxic
COc1cc(Cl)nc(NC(=O)NC(=O)c2c(F)cccc2F)n1	15900	Not toxic
COc1cc(OC)nc(NC(=S)NC(=O)c2ccc(-c3ccc([N+](=O)[O-])cc3)o2)n1	> 20000	Not toxic
CCOc1cc(OCC)n2s/c(=N\C(=O)c3ccc(-c4ccc([N+](=O)[O-])cc4)o3)nc2n1	5250	Not toxic
CC(C)(C)NC(=O)NC(=S)NC(=O)c1ccccc1	1790	Not toxic
CC(C)C(C(=O)NC(=O)NC(=O)NC(C)(C)C)c1ccc(Cl)cc1 (configuration not stated)	15500	Not toxic
Cc1cc(O)nc(NC(=S)NC(=O)c2ccc(Cl)nc2)n1	8580	Not toxic
COc1cc(OC)nc(NC(=S)NC(=O)c2cnc(Cl)c(Cl)c2)n1	18500	Not toxic
COc1cc(C)nc(NC(=S)NC(=O)c2ccc(-c3ccc([N+](=O)[O-])cc3)o2)n1	1220	Not toxic
COc1cc(OC)n2s/c(=N\C(=O)c3cccnc3Cl)nc2n1	2410	Not toxic
COc1cc(Cl)nc(NC(=S)NC(=O)c2cccnc2Cl)n1	2590	Not toxic
COC(=O)NC(=S)NC(=O)NC(C)(C)C	1830	Not toxic
CC(C)(C)NC(=O)NC(=S)NC(=O)[C@H]1[C@@H](/C=C(\Cl)C(F)(F)F)C1(C)C	510	Not toxic
Cc1cc(C)nc(NC(=O)NC(=O)c2c(F)cccc2F)n1	> 20000	Not toxic
CC(C)(C)NC(=O)NC(=S)NC(=O)c1ccc(-c2ccc([N+](=O)[O-])cc2)o1	1300	Not toxic
COc1cc(OC)nc(NC(=O)NC(=O)c2c(F)cccc2F)n1	> 20000	Not toxic
Cc1cc(Cl)nc(NC(=O)NC(=O)c2c(F)cccc2F)n1	> 20000	Not toxic
COc1cc(C)nc(NC(=S)NC(=O)c2ccc(Cl)nc2)n1	> 20000	Not toxic
O=C(NC(=S)Nc1nc(Cl)cc(Cl)n1)c1ccc(-c2ccccc2Cl)o1	14500	Not toxic

Compound	IC50 [1] [nM]	Activity [2]
COc1cc(OC)nc(NC(=S)NC(=O)c2cccnc2)n1	> 20000	Not toxic
CC(C)(C)NC(=O)NC(=S)NC(=O)[C@@H]1[C@@H](C=C(Cl)Cl)C1(C)C	260	Not toxic
COc1cc(OC)nc(NC(=S)NC(=O)c2ccc(-c3ccccc3Cl)o2)n1	1770	Not toxic
CC(C)(C)NC(=O)NC(=O)NC(=O)c1c(F)cccc1F	14100	Not toxic
COc1cc(Cl)nc2n/c(=N/C(=O)c3ccc(Cl)nc3)sn12	9320	Not toxic
CC(C)(C)NC(=O)NC(=O)NC(=O)c1ccccc1	> 20000	Not toxic
Cc1cc(C)nc(NC(=S)NC(=O)c2cccnc2Cl)n1	7190	Not toxic
CCOc1cc(OCC)nc(NC(=S)NC(=O)c2ccc(-c3ccccc3Cl)o2)n1	80	Not toxic
COc1cc(Cl)nc(NC(=S)NC(=O)c2ccc(-c3ccccc3Cl)o2)n1	1290	Not toxic
COc1cc(C)nc(NC(=S)NC(=O)c2ccc(-c3ccccc3Cl)o2)n1	> 20000	Not toxic
CCOc1cc(C)nc(NC(=S)NC(=O)c2ccc(-c3ccccc3Cl)o2)n1	1650	Not toxic
Cc1cc(O)nc(NC(=S)NC(=O)c2ccc(-c3ccc([N+](=O)[O-])cc3)o2)n1	360	Not toxic
CC(C)(C)NC(=O)NC(=S)NC(=O)c1c(F)cccc1F	1430	Not toxic
COc1cc(Cl)nc(NC(=S)NC(=O)c2ccc(Cl)nc2)n1	> 20000	Not toxic
CCOc1cc(Cl)nc(NC(=S)NC(=O)c2ccc(-c3ccccc3Cl)o2)n1	> 20000	Not toxic
CCOc1cc(OCC)n2s/c(=N\C(=O)c3ccc(Cl)nc3)nc2n1	90	Not toxic
COc1cc(OC)n2s/c(=N\C(=O)c3cccnc3)nc2n1	> 20000	Not toxic
CCOc1cc(Cl)nc(NC(=S)NC(=O)c2cccnc2Cl)n1	> 20000	Not toxic
Cc1cc(=O)nc2nc(NC(=O)c3ccc(-c4ccc([N+](=O)[O-])cc4)o3)sn12	670	Not toxic
Cc1cc(O)nc(NC(=S)NC(=O)c2ccc(-c3ccccc3Cl)o2)n1	320	Not toxic
CCOc1cc(C)nc(NC(=S)NC(=O)c2ccc(-c3ccc([N+](=O)[O-])cc3)o2)n1	11300	Not toxic
CC(C)[C@H](C(=O)NC(=S)NC(=O)NC(C)(C)C)c1ccc(Cl)cc1	1350	Not toxic
CCOc1cc(OCC)nc(NC(=S)NC(=O)c2ccc(Cl)nc2)n1	> 20000	Not toxic
